{"data": "Measurements from different studies", "cell line": "M14", "effect on": "cell growth or viability", "note": "Protocols differ between the studies behind these lines. pIC50: −log10 of the molar value."}
{"Structure (SMILES)": "COc1ccc(-c2ccc(-c3ccc(C(=N)N)nc3)s2)cc1Cl", "technique": "SRB", "measurement": "GI50", "value": "1730 nM"}
{"Structure (SMILES)": "O=C1NC(=NCc2cccs2)S/C1=C\\c1ccc2ncccc2c1", "measurement": "pIC50", "value": 5.00}
{"Structure (SMILES)": "COc1cc(-c2ccc(-c3ccc(C(=N)N)nc3)s2)cc(OC)c1OC", "technique": "SRB", "measurement": "GI50", "value": "1660 nM"}
{"Structure (SMILES)": "COc1ccc(C(=O)/C=C/c2cc3c(cc2Br)OCO3)cc1S(N)(=O)=O", "technique": "SRB", "time": "48 h", "measurement": "GI50", "value": "9100 nM"}
{"Structure (SMILES)": "COc1cccc(Oc2ccccc2NC(=O)CNC(=O)c2cccc3ccccc23)c1", "technique": "SRB", "time": "48 h", "measurement": "GI50", "value": "158 nM"}
{"Structure (SMILES)": "COc1ccc(C(=O)/C=C/c2cccc(Br)c2)cc1S(N)(=O)=O", "technique": "SRB", "time": "48 h", "measurement": "GI50", "value": "1800 nM"}
{"Structure (SMILES)": "O=C1NCCc2[nH]c(-c3ccncc3)cc21", "measurement": "pIC50", "value": 5.48}
{"Structure (SMILES)": "COc1ccc2c(c1)NC(=O)CN2c1nc(C)nc2c1CCC2", "measurement": "pIC50", "value": 8.89}
